Data: ChEMBL document CHEMBL4177769, “Highly Selective and Potent Ectonucleotide Pyrophosphatase-1 (NPP1) Inhibitors Based on Uridine 5'-Pα,α-Dithiophosphate Analogues” (J Med Chem, 2018)

How the values were obtained:
[1] = target: T1, Ectonucleotide pyrophosphatase/phosphodiesterase family member 3 (Homo sapiens) (UniProt O14638); test: Inhibition of human NPP3 at 100 uM using pNP-TMP as substrate preincubated for 3 mins followed by substrate addition measured after 15 mins
T1 sequence (whole entry): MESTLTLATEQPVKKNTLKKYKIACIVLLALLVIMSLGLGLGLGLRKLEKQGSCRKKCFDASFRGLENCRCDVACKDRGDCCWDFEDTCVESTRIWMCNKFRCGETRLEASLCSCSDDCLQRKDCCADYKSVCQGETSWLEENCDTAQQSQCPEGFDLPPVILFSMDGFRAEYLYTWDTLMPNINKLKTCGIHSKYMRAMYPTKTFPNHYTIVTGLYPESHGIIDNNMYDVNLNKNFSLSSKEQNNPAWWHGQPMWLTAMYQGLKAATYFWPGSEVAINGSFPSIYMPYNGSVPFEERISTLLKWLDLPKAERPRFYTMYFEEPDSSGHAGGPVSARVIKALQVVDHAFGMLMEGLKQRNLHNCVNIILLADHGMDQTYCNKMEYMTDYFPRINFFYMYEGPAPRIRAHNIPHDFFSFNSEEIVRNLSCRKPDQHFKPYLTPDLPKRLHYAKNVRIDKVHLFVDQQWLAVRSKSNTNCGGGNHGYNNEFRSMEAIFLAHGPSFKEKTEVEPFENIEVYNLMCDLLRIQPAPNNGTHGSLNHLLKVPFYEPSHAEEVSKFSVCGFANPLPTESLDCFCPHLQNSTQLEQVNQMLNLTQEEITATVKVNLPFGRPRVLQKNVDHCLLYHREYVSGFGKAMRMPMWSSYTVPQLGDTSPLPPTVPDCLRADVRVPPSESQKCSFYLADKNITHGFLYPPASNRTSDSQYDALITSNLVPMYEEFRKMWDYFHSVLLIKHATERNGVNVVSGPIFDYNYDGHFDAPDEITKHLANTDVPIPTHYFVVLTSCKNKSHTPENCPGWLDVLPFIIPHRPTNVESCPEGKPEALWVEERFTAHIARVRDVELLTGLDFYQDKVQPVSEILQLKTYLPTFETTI
Method in brief: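 Human NPP1 (4−5 μg) or NPP3 (12−14 μg) cell lysate in mM 1 CaCl2, 140 NaCl, 5 KCl, 50 Tris pH 8.5, 37 °C. Compound at 100 μM, 3 min preincubation, 100 μM pNP-TMP substrate. p-Nitrophenol read at 405 nm after 15 min. Blank with enzyme added at end subtracted. Activity without compound taken as 100%. At least two independent experiments in triplicate.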

[2] = Drug level treated with UTP 5'-O-Palpha,alpha-dithiophosphate at 2 mM at pH 11.7 at room temperature after 25 days by 31P NMR method; format: physicochemical; conditions: pH 11.7, 600 h, 2000 µM
[3] = Stability of the compound assessed as air oxidation at room temperature at 1.8 mM after 3 weeks by 31P NMR method; format: physicochemical; conditions: 504 h, 1800 µM
[4] = target: T2, Ectonucleoside triphosphate diphosphohydrolase 1 (Homo sapiens) (UniProt P49961); test: Activation of human NTPDase1 using ATP as substrate preincubated for 3 mins followed by substrate addition measured after 10 mins by malachite green reagent-based assay relative to control
T2 sequence (whole entry): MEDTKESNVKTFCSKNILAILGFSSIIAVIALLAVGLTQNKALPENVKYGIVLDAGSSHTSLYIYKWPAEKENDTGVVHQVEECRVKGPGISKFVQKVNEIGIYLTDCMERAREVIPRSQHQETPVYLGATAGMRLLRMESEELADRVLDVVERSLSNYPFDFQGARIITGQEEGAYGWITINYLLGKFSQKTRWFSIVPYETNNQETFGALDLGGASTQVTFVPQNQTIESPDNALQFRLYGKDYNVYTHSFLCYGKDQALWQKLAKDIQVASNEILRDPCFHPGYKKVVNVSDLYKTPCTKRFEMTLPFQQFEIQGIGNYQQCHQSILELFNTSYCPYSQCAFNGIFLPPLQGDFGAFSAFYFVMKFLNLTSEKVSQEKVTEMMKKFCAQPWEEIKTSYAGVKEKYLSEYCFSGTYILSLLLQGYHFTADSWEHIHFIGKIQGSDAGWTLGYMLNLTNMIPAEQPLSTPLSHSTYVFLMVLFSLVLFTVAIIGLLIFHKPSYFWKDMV
Method in brief: (§1)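 Compound at 100 μM, 3 min preincubation, 100 μM ATP, 10 min. Stopped with malachite green; Pi read at 630 nm. Blank with enzyme added after stop subtracted. Activity with ATP alone taken as 100%.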

[5] = target: T3, Ectonucleoside triphosphate diphosphohydrolase 2 (Homo sapiens) (UniProt Q9Y5L3); test: Activation of human NTPDase2 using ATP as substrate preincubated for 3 mins followed by substrate addition measured after 10 mins by malachite green reagent-based assay relative to control; method in brief: as §1
T3 sequence (whole entry): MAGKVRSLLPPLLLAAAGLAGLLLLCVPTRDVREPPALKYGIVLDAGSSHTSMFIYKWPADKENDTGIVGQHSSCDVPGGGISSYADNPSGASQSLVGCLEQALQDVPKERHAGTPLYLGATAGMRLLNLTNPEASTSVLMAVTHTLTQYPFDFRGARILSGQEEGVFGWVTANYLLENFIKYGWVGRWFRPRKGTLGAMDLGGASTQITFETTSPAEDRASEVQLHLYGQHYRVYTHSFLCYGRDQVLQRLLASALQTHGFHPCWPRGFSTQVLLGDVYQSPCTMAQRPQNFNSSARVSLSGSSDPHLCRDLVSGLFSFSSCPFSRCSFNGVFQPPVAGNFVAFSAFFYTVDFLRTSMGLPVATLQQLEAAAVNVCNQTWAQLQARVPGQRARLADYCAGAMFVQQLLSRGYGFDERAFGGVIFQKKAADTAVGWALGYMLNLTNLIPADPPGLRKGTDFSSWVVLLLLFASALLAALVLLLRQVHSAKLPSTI

[6] = target: T4, Ectonucleoside triphosphate diphosphohydrolase 8 (Homo sapiens) (UniProt Q5MY95); test: Activation of human NTPDase8 using ATP as substrate preincubated for 3 mins followed by substrate addition measured after 10 mins by malachite green reagent-based assay relative to control; method in brief: as §1
T4 sequence (whole entry): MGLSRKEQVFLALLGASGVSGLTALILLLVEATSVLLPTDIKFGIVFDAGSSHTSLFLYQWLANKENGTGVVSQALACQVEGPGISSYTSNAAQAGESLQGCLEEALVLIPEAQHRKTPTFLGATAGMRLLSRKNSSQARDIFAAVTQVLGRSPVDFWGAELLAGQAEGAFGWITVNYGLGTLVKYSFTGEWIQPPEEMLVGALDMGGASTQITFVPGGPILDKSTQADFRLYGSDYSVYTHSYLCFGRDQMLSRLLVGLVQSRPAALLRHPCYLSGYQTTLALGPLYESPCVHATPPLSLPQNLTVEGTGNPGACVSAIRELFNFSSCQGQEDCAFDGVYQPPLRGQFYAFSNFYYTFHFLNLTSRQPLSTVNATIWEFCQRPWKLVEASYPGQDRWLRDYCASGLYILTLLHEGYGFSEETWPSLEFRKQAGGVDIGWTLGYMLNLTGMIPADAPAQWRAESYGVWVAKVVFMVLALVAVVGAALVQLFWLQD

| SMILES | inhibition [1] | Drug metabolism [2] | Stability [3] | Activity [4] | Activity [5] | Activity [6] |
| --- | --- | --- | --- | --- | --- | --- |
| O=c1ccn([C@@H]2O[C@H](COP(=S)(S)OP(=O)(O)O)[C@@H](O)[C@H]2O)c(=O)[nH]1 (stereo partly drawn) | 21% | Metabolite_Detected |  |  |  |  |
| O=c1ccn([C@@H]2O[C@H](COP(=S)(S)OP(=O)(O)CP(=O)(O)O)[C@@H](O)[C@H]2O)c(=O)[nH]1 (stereo partly drawn) | 21% |  | Stable |  |  |  |
| O=c1ccn([C@@H]2O[C@H](COP(=S)(S)OP(=O)(O)OP(=O)(O)O)[C@@H](O)[C@H]2O)c(=O)[nH]1 (stereo partly drawn) |  |  | Stable | 7 to 27% | 7 to 27% | 7 to 27% |
